ChEMBL document CHEMBL2380206, “Discovery of potent, selective chymase inhibitors via fragment linking strategies” (J Med Chem, 2013)

Key:
Chymase = target: T1, Chymase (Homo sapiens, UniProt P23946); test: Inhibition of recombinant human chymase using bis(succinoyl-L-alanyl-L-prolyl-L-phenylalanylamide) as substrate after 1 hr by fluorescence assay
T1 sequence (P23946 whole entry): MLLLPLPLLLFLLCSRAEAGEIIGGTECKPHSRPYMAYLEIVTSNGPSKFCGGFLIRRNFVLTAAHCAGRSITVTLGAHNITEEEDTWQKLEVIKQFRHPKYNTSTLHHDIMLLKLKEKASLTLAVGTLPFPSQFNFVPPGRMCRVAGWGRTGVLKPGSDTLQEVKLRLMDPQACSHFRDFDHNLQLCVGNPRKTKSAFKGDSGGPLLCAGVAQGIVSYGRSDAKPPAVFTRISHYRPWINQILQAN

Cathepsin G = target: T2, Cathepsin G (Homo sapiens, UniProt P08311); test: Inhibition of human cathepsin G using bis(succinoyl-L-alanyl-L-prolyl-L-phenylalanylamide) as substrate after 1 hr by fluorescence assay
T2 sequence (P08311 whole entry): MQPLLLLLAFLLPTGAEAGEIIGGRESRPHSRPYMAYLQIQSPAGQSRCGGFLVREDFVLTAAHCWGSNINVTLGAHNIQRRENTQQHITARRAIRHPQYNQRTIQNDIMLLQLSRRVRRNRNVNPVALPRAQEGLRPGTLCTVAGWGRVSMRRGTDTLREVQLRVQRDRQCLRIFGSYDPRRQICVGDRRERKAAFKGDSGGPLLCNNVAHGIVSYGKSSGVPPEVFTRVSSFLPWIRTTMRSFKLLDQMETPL

Liver microsomes = test: Metabolic stability in human liver microsomes assessed as GSH adduct formation incubated for 3 min prior to NADPH addition measured after 2 hrs by mass spectrometric analysis
Homo sapiens = species on record: Homo sapiens; test: Selectivity ratio of IC50 for human cathepsin G to IC50 for recombinant human chymase
In short: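 Both IC50s from the same fluorogenic rhodamine 110 bis(Suc-Ala-Ala-Pro-Phe-amide) assay, 1 h at 28 °C/80% humidity, ex 485 / em 530 nm, with 0.01% CHAPS, 100 μM TCEP and 1% DMSO. Chymase: 500 pM recombinant human enzyme, 100 nM substrate, 20 mM Tris-HCl pH 8.0, 50 mM NaCl. Cathepsin G: 4 nM enzyme, 300 nM substrate, PBS plus 10 mM HEPES pH 7.4.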

Compound	IC50 (Chymase) [µM]	IC50 (Cathepsin G) [µM]	further results
O=C1NCc2ccc(Cl)cc21	> 1000	–	–
CCCC(CC(=O)O)n1c(=O)n(Cc2cc(Br)cc3c2CC(=O)N3)c2ccccc21 (stereo not given)	–	5.4	–
CCCC(Cn1c(=O)n(Cc2cc(Br)cc3[nH]c(=O)sc23)c2ccccc21)C(=O)O (stereo not given)	–	> 10	–
CCCC(CC(=O)O)n1c(=O)n(Cc2cc(Cl)cc3c2CC(=O)N3)c2ccccc21 (stereo not given)	–	> 10	Stability (Liver microsomes): Stable
O=C(O)CCCSc1nc2ccccc2n1Cc1cc(Cl)cc2c1CC(=O)N2	–	3.8	–
O=C1Cc2c(Cl)cccc2N1	> 1000	–	–
O=C1Cc2ccc(Br)cc2N1	570	–	–
Cc1cccc2scc(Cn3c(=O)n(CCCC(=O)O)c4ccccc43)c12	–	1.4	–
O=C1Cc2ccc(Cl)cc2N1	–	> 1000	–
CN1C(=O)Cc2ccc(Cl)cc21	> 1000	–	–
O=C1Cc2ccccc2N1 [OXINDOLE]	> 1000	–	–
CCCC(Cn1c(=O)n(Cc2cc(Br)cc3c2CC(=O)N3)c2ccccc21)C(=O)O (stereo not given)	–	> 10	–
O=C(O)CCn1c(=O)n(Cc2cc(Br)cc3c2CC(=O)N3)c2ccccc21	–	> 10	–
CCCC(CC(=O)O)n1c(=O)n(Cc2cccc3c2CC(=O)N3)c2ccccc21 (stereo not given)	–	> 10	–
O=C(O)CCn1c(=O)n(Cc2cc(Cl)cc3c2CC(=O)N3)c2ccccc21	–	> 10	–
Cc1cccc2scc(Cn3c(SCCCC(=O)O)nc4ccccc43)c12	–	0.052	Ratio IC50 (Homo sapiens): 10
O=C1Cc2cc(Cl)ccc2N1	> 1000	–	–
O=C1Cc2cccc(Cl)c2N1	> 1000	–	–
